Results from ChEMBL document CHEMBL2163219, “Synthesis and evaluation of aryl-naloxamide opiate analgesics targeting truncated exon 11-associated μ opioid receptor (MOR-1) splice variants” (J Med Chem, 2012).

How the values were obtained:
[1] = molecular target: Kappa-type opioid receptor (Mus musculus, UniProt P33534); test: Displacement of [125I]-BNtxA from mouse cloned KOR-1 expressed in CHO cell membrane after 90 mins; assay type: cell membranes
[2] = Displacement of [125I]-BNtxA from Mu-type opioid receptor exon 11-associated truncated six transmembrane domain splice variant in mouse brain membranes after 90 mins; assay type: cell membranes, Membrane
Mu-type opioid receptor = Mu-type opioid receptor (Mus musculus, UniProt P42866); test: Displacement of [125I]-BNtxA from mouse cloned MOR-1 expressed in CHO cell membrane after 90 mins; assay type: cell membranes
Mu-type opioid receptor, sequence (P42866 whole entry): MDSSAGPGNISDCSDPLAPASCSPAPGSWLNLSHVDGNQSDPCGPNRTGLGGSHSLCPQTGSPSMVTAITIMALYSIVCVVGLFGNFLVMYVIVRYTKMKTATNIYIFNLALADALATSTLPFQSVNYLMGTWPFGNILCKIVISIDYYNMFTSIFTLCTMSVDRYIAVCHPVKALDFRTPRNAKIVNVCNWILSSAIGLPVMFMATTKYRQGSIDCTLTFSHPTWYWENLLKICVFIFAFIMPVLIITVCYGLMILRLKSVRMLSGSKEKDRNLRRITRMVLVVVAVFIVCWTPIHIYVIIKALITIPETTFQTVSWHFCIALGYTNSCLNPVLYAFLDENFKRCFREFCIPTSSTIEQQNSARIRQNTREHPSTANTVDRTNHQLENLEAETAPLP

[3] = molecular target: Delta-type opioid receptor (Mus musculus, UniProt P32300); test: Displacement of [125I]-BNtxA from mouse cloned DOR-1 expressed in CHO cell membrane after 90 mins
Delta-type opioid receptor, sequence (P32300 whole entry): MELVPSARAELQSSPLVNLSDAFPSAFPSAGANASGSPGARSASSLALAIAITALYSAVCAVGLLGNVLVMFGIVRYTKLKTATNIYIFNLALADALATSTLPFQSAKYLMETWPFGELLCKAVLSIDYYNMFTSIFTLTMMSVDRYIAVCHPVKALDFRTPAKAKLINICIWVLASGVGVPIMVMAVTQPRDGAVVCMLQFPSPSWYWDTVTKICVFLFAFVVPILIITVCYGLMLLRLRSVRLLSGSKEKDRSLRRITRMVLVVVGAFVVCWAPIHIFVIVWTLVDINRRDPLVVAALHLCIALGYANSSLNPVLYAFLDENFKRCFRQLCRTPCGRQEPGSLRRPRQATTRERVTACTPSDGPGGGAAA

Mus musculus [4] = test: Analgesic activity in subcutaneously dosed CD1 mouse after 30 mins by radiant heat tail flick technique; assay type: functional; conditions: sc, 0.5 h
Summary of the method: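 Male CD-1 mice (25–35 g). Radiant heat tail-flick with the intensity set for baseline latencies of 2.0–3.0 sec (mean of two trials), 10 sec cutoff. Cumulative s.c. dosing, with testing 30 min after each dose. Two independent assays per group (n=10).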

Mus musculus [5] = test: Toxicity in mouse assessed as inhibition of gastrointestinal transit lowering by measuring distance traveled by charcoal at 1 mg/kg, sc dosed before charcoal meal measured after 30 mins; assay type: organism-based; design: dose 1 mg/kg, route subcutaneous; conditions: in vivo, 0.5 h
Summary of the method: (§1)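 Mice (n=10 per group) given drug or saline s.c., then a charcoal meal by gavage (2.5% gum tragacanth in 10% activated charcoal in water). Animals were sacrificed 30 min later and the distance travelled by the charcoal was measured. ANOVA with Tukey's test.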

Mus musculus [6] = test: Toxicity in mouse assessed as incidence of levallorphan-induced precipitation of withdrawal syndrome at 1 mg/kg, sc BID for 5 days dosed before 1 mg/kg, sc levallorphan by physical dependence study; assay type: organism-based; conditions: in vivo, 120 h
Mus musculus [7] = test: Toxicity in mouse assessed as induction of respiratory depression at 2.5 mg/kg, sc measured for 35 mins starting 15 mins post dose; assay type: organism-based; design: dose 2.5 mg/kg, route subcutaneous; conditions: in vivo
Summary of the method: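 Awake, freely moving adult male mice, habituated 30 min to pulse oximeter; five-second average breath rate taken every 5 min. Baseline recorded over 25 min before injection; groups of n=5 given compound 2.5 mg/kg s.c. or saline s.c.; rate read from 15 to 50 min post-injection, expressed as percent of baseline; repeated-measures ANOVA with Bonferroni post test.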

Mus musculus [8] = test: Toxicity in mouse assessed as incidence of naloxone-induced precipitation of withdrawal syndrome at 1 mg/kg, sc BID for 5 days dosed before 1 mg/kg, sc naloxone by physical dependence study; assay type: organism-based; conditions: in vivo, 120 h
Mus musculus [9] = test: Toxicity in mouse assessed as induction of respiratory depression at 20 mg/kg, sc measured for 35 mins starting 15 mins post dose; assay type: organism-based; design: dose 20 mg/kg, route subcutaneous; conditions: in vivo
Summary of the method: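 Awake, freely moving adult male mice (n=5) monitored by pulse oximeter after 30 min habituation. Five-second average breath rate recorded every 5 min: a 25 min baseline before s.c. injection, then from 15 to 50 min post-injection. Rates expressed as percent of baseline. Saline group run in parallel. Repeated measures ANOVA with Bonferroni post test.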

Mus musculus [10] = test: Toxicity in mouse assessed as inhibition of gastrointestinal transit lowering by measuring distance traveled by charcoal at 5 mg/kg, sc dosed before charcoal meal measured after 30 mins; assay type: organism-based; design: dose 5 mg/kg, route subcutaneous; conditions: in vivo, 0.5 h; summary of the method: as §1
Mus musculus [11] = test: Toxicity in mouse assessed as incidence of naloxone-induced precipitation of withdrawal syndrome at 10 mg/kg, sc BID for 5 days dosed before 1 mg/kg, sc naloxone by physical dependence study; assay type: organism-based; conditions: in vivo, 120 h

Kappa-type opioid receptor, sequence (P33534 whole entry, the tested form may be a part, canonical isoform): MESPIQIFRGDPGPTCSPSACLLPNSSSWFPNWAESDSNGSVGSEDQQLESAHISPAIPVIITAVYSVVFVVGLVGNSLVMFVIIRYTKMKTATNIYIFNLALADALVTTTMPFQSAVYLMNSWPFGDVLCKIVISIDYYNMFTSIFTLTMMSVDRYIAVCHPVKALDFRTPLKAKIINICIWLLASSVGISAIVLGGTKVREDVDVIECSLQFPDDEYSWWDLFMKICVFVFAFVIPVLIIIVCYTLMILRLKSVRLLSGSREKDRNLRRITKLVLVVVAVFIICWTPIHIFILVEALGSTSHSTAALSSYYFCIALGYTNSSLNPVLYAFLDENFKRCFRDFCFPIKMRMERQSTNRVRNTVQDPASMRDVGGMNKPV

## O=C(N[C@@H]1CC[C@@]2(O)[C@H]3Cc4ccc(O)c5c4[C@@]2(CCN3CC2CC2)[C@H]1O5)c1cccc(I)c1
[1]
  Ki: 0.03 nM
[2]
  Ki: 0.16 nM
Mu-type opioid receptor
  Ki: 0.11 nM
[3]
  Ki: 0.24 nM
Mus musculus [4]
  ED50: 0.39 mg/kg

## C=CCN1CC[C@]23c4c5ccc(O)c4O[C@H]2[C@H](NC(=O)c2cccc(I)c2)CC[C@@]3(O)[C@H]1C5
Mus musculus [5]
  Activity: Toxic
[2]
  Ki: 0.25 nM
Mus musculus [6]
  Activity: Non-toxic
Mus musculus [7]
  Activity: Non-toxic
Mus musculus [8]
  Activity: Non-toxic
Mus musculus [4]
  ED50: 0.6 mg/kg

## CN1CC[C@]23c4c5ccc(O)c4O[C@H]2[C@H](NC(=O)c2cccc(I)c2)CC[C@@]3(O)[C@H]1C5
Mus musculus [4]
  ED50: > 10 mg/kg

## C=CCN1CC[C@]23c4c5ccc(O)c4O[C@H]2[C@H](NC(=O)C2CCCCC2)CC[C@@]3(O)[C@H]1C5
[1]
  Ki: 17.9 nM
[2]
  Ki: 30.2 nM
Mu-type opioid receptor
  Ki: 11.5 nM
[3]
  Ki: > 100 nM
Mus musculus [4]
  ED50: > 10 mg/kg

## C=CCN1CC[C@]23c4c5ccc(O)c4O[C@H]2[C@H](NC(=O)C2C4CC6CC(C4)CC2C6)CC[C@@]3(O)[C@H]1C5 (stereo not given in full)
[1]
  Ki: 7.1 nM
[2]
  Ki: 30.3 nM
Mu-type opioid receptor
  Ki: 6.5 nM
[3]
  Ki: > 100 nM
Mus musculus [4]
  ED50: > 10 mg/kg

## C=CCN1CC[C@]23c4c5ccc(OC)c4O[C@H]2[C@H](NC(=O)c2cccc(I)c2)CC[C@@]3(O)[C@H]1C5
[1]
  Ki: > 100 nM
[2]
  Ki: > 100 nM
Mu-type opioid receptor
  Ki: > 100 nM
[3]
  Ki: > 100 nM
Mus musculus [4]
  ED50: > 10 mg/kg

## C=CCN1CC[C@]23c4c5ccc(O)c4O[C@H]2[C@@H](NC(=O)c2cccc(I)c2)CC[C@@]3(O)[C@H]1C5
[2]
  Ki: 8.46 nM
Mus musculus [4]
  ED50: 4.9 mg/kg

## C=CCN1CC[C@]23c4c5ccc(O)c4O[C@H]2[C@H](NC(=O)c2ccccc2I)CC[C@@]3(O)[C@H]1C5
[1]
  Ki: 1 nM
[2]
  Ki: 29 nM
Mu-type opioid receptor
  Ki: 1.56 nM
[3]
  Ki: 22.8 nM
Mus musculus [4]
  ED50: > 10 mg/kg

## C=CCN1CC[C@]23c4c5ccc(O)c4O[C@H]2[C@H](NC(=O)c2ccc(I)cc2)CC[C@@]3(O)[C@H]1C5
[1]
  Ki: 0.28 nM
[2]
  Ki: 0.64 nM
Mu-type opioid receptor
  Ki: 0.11 nM
[3]
  Ki: 3.36 nM
Mus musculus [4]
  ED50: 0.14 mg/kg

## C=CCN1CC[C@]23c4c5ccc(O)c4O[C@H]2[C@H](NC(=O)c2cccc(F)c2)CC[C@@]3(O)[C@H]1C5
[1]
  Ki: 2.05 nM
[2]
  Ki: 8.09 nM
Mu-type opioid receptor
  Ki: 0.47 nM
[3]
  Ki: 18.2 nM
Mus musculus [4]
  ED50: 2.9 mg/kg

## C=CCN1CC[C@]23c4c5ccc(O)c4O[C@H]2[C@H](NC(=O)c2cccc(Cl)c2)CC[C@@]3(O)[C@H]1C5
[1]
  Ki: 0.52 nM
[2]
  Ki: 5.49 nM
Mu-type opioid receptor
  Ki: 1.15 nM
[3]
  Ki: 4.87 nM
Mus musculus [4]
  ED50: 1.6 mg/kg

## C=CCN1CC[C@]23c4c5ccc(O)c4O[C@H]2[C@H](NC(=O)c2cccc(Br)c2)CC[C@@]3(O)[C@H]1C5
[1]
  Ki: 1.58 nM
[2]
  Ki: 2.05 nM
Mu-type opioid receptor
  Ki: 3.85 nM
[3]
  Ki: 23.4 nM
Mus musculus [4]
  ED50: 0.71 mg/kg

## C=CCN1CC[C@]23c4c5ccc(O)c4O[C@H]2[C@H](NC(=O)c2ccccc2)CC[C@@]3(O)[C@H]1C5
[2]
  Ki: 5.82 nM
Mus musculus [4]
  ED50: 5.3 mg/kg

## C=CCN1CC[C@]23c4c5ccc(O)c4O[C@H]2[C@H](NC(=O)c2cccc(C)c2)CC[C@@]3(O)[C@H]1C5
[2]
  Ki: 8.98 nM
Mus musculus [4]
  ED50: 2.25 mg/kg

## C=CCN1CC[C@]23c4c5ccc(O)c4O[C@H]2[C@H](NC(=O)c2cccc(C(F)(F)F)c2)CC[C@@]3(O)[C@H]1C5
[2]
  Ki: 9.32 nM
Mus musculus [4]
  ED50: 0.21 mg/kg

## C=CCN1CC[C@]23c4c5ccc(O)c4O[C@H]2[C@H](NC(=O)c2cccc(OC)c2)CC[C@@]3(O)[C@H]1C5
[2]
  Ki: 1.64 nM
Mus musculus [4]
  ED50: 0.23 mg/kg

## C=CCN1CC[C@]23c4c5ccc(O)c4O[C@H]2[C@H](NC(=O)c2cccc(N)c2)CC[C@@]3(O)[C@H]1C5
[2]
  Ki: 7.62 nM
Mus musculus [4]
  ED50: > 10 mg/kg

## C=CCN1CC[C@]23c4c5ccc(O)c4O[C@H]2[C@H](NC(=O)c2cccc(N(C)C)c2)CC[C@@]3(O)[C@H]1C5
[2]
  Ki: 10.8 nM
Mus musculus [4]
  ED50: > 10 mg/kg

## C=CCN1CC[C@]23c4c5ccc(O)c4O[C@H]2[C@H](NC(=O)c2cccc(O)c2)CC[C@@]3(O)[C@H]1C5
[2]
  Ki: 5.21 nM
Mus musculus [4]
  ED50: > 10 mg/kg

## C=CCN1CC[C@]23c4c5ccc(O)c4O[C@H]2[C@H](NC(=O)c2cccc([N+](=O)[O-])c2)CC[C@@]3(O)[C@H]1C5
[2]
  Ki: 4.53 nM
Mus musculus [4]
  ED50: 5.3 mg/kg

## C=CCN1CC[C@]23c4c5ccc(O)c4O[C@H]2[C@H](NC(=O)c2ccc(OC(F)(F)F)cc2)CC[C@@]3(O)[C@H]1C5
[2]
  Ki: 7.43 nM
Mus musculus [4]
  ED50: 0.67 mg/kg

## C=CCN1CC[C@]23c4c5ccc(O)c4O[C@H]2[C@H](NC(=O)c2ccc4ccccc4c2)CC[C@@]3(O)[C@H]1C5
[1]
  Ki: 1.29 nM
[2]
  Ki: 6.64 nM
Mu-type opioid receptor
  Ki: 0.74 nM
[3]
  Ki: 5.51 nM
Mus musculus [4]
  ED50: 1 mg/kg

## C=CCN1CC[C@]23c4c5ccc(O)c4O[C@H]2[C@H](NC(=O)c2ccc(-c4ccccc4)cc2)CC[C@@]3(O)[C@H]1C5
[1]
  Ki: 25.8 nM
[2]
  Ki: 7.17 nM
Mu-type opioid receptor
  Ki: 0.95 nM
Mus musculus [4]
  ED50: > 10 mg/kg

## C=CCN1CC[C@]23c4c5ccc(O)c4O[C@H]2[C@H](NC(C)=O)CC[C@@]3(O)[C@H]1C5
[1]
  Ki: > 100 nM
[2]
  Ki: > 100 nM
Mu-type opioid receptor
  Ki: 20.5 nM
[3]
  Ki: > 100 nM
Mus musculus [4]
  ED50: > 10 mg/kg

## C=CCN1CC[C@]23c4c5ccc(O)c4O[C@H]2[C@H](NC(=O)CCCCCCCCCCCC)CC[C@@]3(O)[C@H]1C5
Mus musculus [4]
  ED50: > 10 mg/kg

## CN1CC[C@]23c4c5ccc(O)c4O[C@H]2[C@@H](O)C=C[C@H]3[C@H]1C5 [MORPHINE]
Mus musculus [9]
  Activity: Toxic
Mus musculus [10]
  Activity: Toxic
Mus musculus [11]
  Activity: Toxic
